Measurements published in ChEMBL document CHEMBL1149790, “Synthesis of some novel thiourea derivatives obtained from 5-[(4-aminophenoxy)methyl]-4-alkyl/aryl-2,4-dihydro-3H-1,2,4-triazole-3-thiones and evaluation as antiviral/anti-HIV and anti-tuberculosis agents” (Eur J Med Chem, 2008).
Values after ≈ are worked out from the molar mass of the structure shown.

Experiments:
Human alphaherpesvirus 1 [1] = test: Antiviral activity against HSV1 KOS in human HEL cells assessed as reduction of virus-induced cytopathogenicity; format: functional; settings: Human alphaherpesvirus 1, KOS
Method in brief: (§1)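 Confluent cell monolayers (E6SM, HEL, HeLa or Vero, per line) inoculated with 100 CCID50 virus; 1 h adsorption, residual virus removed, then incubated with compound at 400, 200, 100 … µg/ml. Cytopathicity scored once complete in untreated virus controls; MIC = concentration inhibiting virus-induced cytopathicity.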

Coxsackievirus B4 [2] = test: Antiviral activity against Coxsackie virus B4 in african green monkey Vero cells assessed as reduction of virus-induced cytopathogenicity; format: functional; settings: Enterovirus B; method in brief: as §1
[3] = tested on: Respiratory syncytial virus; test: Antiviral activity against respiratory syncytial virus in human HeLa cells assessed as inhibition of virus-induced cytopathogenicity; format: functional; method in brief: as §1
Coxsackievirus B4 [4] = test: Antiviral activity against Coxsackie virus B4 in human HeLa cells assessed as inhibition of virus-induced cytopathogenicity; format: functional; settings: Enterovirus B; method in brief: as §1
Human alphaherpesvirus 2 [5] = test: Antiviral activity against HSV2 G in human HEL cells assessed as reduction of virus-induced cytopathogenicity; format: functional; settings: Human alphaherpesvirus 2, G; method in brief: as §1
[6] = tested on: Mammalian orthoreovirus 1; test: Antiviral activity against Reo virus 1 in african green monkey Vero cells assessed as reduction of virus-induced cytopathogenicity; format: functional; method in brief: as §1
Sindbis virus = test: Antiviral activity against Sindbis virus in african green monkey Vero cells assessed as reduction of virus-induced cytopathogenicity; format: functional; method in brief: as §1
Punta Toro virus = test: Antiviral activity against Punta Toro virus in african green monkey Vero cells assessed as reduction of virus-induced cytopathogenicity; format: functional; method in brief: as §1
[7] = tested on: Vesicular stomatitis virus; test: Antiviral activity against in Vesicular stomatitis virus in human HEL cells assessed as reduction of virus-induced cytopathogenicity; format: functional; method in brief: as §1
Human alphaherpesvirus 2 [8] = test: Antiviral activity against HSV2 G in human E6SM cells assessed as reduction of virus-induced cytopathogenicity; format: functional; settings: Human alphaherpesvirus 2, G; method in brief: as §1
[9] = Cytotoxicity against human MT4 cells by MTT assay; format: cell-based
Method in brief: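 Mock-infected MT-4 cells (6 × 10⁵ cells/ml) with serial five-fold compound dilutions in triplicate; MTT reduction read at 540 and 690 nm after 5 days, median OD of three wells; CC50 = concentration reducing OD540 of mock-infected control by 50%.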

[10] = Cytotoxicity against human HeLa cells; format: cell-based
Method in brief: (§2)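 Uninfected cell cultures exposed to test compounds alongside antiviral assays; minimum cytotoxic concentration (MCC) = concentration causing a microscopically detectable alteration of cell morphology.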

[11] = Cytotoxicity against human HEL cells assessed as alteration of cell morphology; format: cell-based; method in brief: as §2
Human alphaherpesvirus 1 [12] = test: Antiviral activity against thymidine kinase deficient and acyclovir resistant HSV1 KOS in human E6SM cells assessed as reduction of virus-induced cytopathogenicity; format: functional; settings: Human alphaherpesvirus 1, KOS; method in brief: as §1
Vero = test: Cytotoxicity against african green monkey Vero cells; format: cell-based; settings: chlorocebus sabaeus; method in brief: as §2
Human respirovirus 3 = test: Antiviral activity against Parainfluenza 3 virus in african green monkey Vero cells assessed as reduction of virus-induced cytopathogenicity; format: functional; method in brief: as §1
Human alphaherpesvirus 1 [13] = test: Antiviral activity against thymidine kinase deficient and acyclovir resistant HSV1 KOS in human HEL cells assessed as reduction of virus-induced cytopathogenicity; format: functional; settings: Human alphaherpesvirus 1, KOS; method in brief: as §1
[14] = tested on: Vesicular stomatitis virus; test: Antiviral activity against vesicular stomatitis virus in human HeLa cells assessed as inhibition of virus-induced cytopathogenicity; format: functional; method in brief: as §1
[15] = tested on: Vesicular stomatitis virus; test: Antiviral activity against in Vesicular stomatitis virus in human E6SM cells assessed as reduction of virus-induced cytopathogenicity; format: functional; method in brief: as §1
[16] = tested on: Human immunodeficiency virus 2; test: Antiviral activity against HIV2 ROD in human MT4 cells assessed as protection against virus-induced cytopathogenicity by MTT assay; format: functional, organism-based; design: Activity: concentration or dose not given beside the values; settings: for IC50: Human immunodeficiency virus 2, ROD, MT4
Method in brief: (§3)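 MT-4 cells at 6 × 10⁵ cells/ml infected with HIV-1 IIIB or HIV-2 ROD at 100–300 CCID50; compounds in serial five-fold dilutions, triplicate mock- and virus-infected wells. MTT viability read at 540 and 690 nm after 5 days, median OD of three wells; EC50 = 50% protection from viral cytopathic effect.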

Human alphaherpesvirus 1 [17] = test: Antiviral activity against HSV1 KOS in human E6SM cells assessed as reduction of virus-induced cytopathogenicity; format: functional; settings: Human alphaherpesvirus 1, KOS; method in brief: as §1
[18] = tested on: Human immunodeficiency virus 1; test: Antiviral activity against HIV1 3B in human MT4 cells assessed as protection against virus-induced cytopathogenicity by MTT assay; format: functional, organism-based; design: Activity: concentration or dose not given beside the values; settings: for IC50: Human immunodeficiency virus 1, 3B, MT4; method in brief: as §3
[19] = Cytotoxicity against human E6SM cells; format: cell-based; settings: E6SM cells; method in brief: as §2

C=CCNC(=S)Nc1ccc(-c2n[nH]c(=S)n2CCCCCC)cc1
MIC (Human alphaherpesvirus 1 [1]): > 16 µg/mL
MIC (Coxsackievirus B4 [2]): > 16 µg/mL
MIC [3]: > 16 µg/mL
MIC (Coxsackievirus B4 [4]): > 16 µg/mL
MIC (Human alphaherpesvirus 2 [5]): > 16 µg/mL
MIC [6]: > 16 µg/mL
MIC (Sindbis virus): > 16 µg/mL
MIC (Punta Toro virus): > 16 µg/mL
MIC [7]: > 16 µg/mL
MIC (Human alphaherpesvirus 2 [8]): > 16 µg/mL
CC50 [9]: 10.1 µg/mL (≈ 26.8 µM)
MCC [10]: 80 µg/mL
MCC [11]: 80 µg/mL
MIC (Human alphaherpesvirus 1 [12]): > 16 µg/mL
Activity (Vero): >= 16 ug ml-1
MIC (Human respirovirus 3): > 16 µg/mL
MIC (Human alphaherpesvirus 1 [13]): > 16 µg/mL
MIC [14]: > 16 µg/mL
MIC [15]: > 16 µg/mL
Activity [16]: 0%
IC50 [16]: > 10.1 µg/mL
MIC (Human alphaherpesvirus 1 [17]): > 16 µg/mL
Activity [18]: 4%
IC50 [18]: > 10.1 µg/mL
MCC [19]: 80 µg/mL

S=C(Nc1ccc(Cl)cc1)Nc1ccc(-c2n[nH]c(=S)n2-c2ccccc2)cc1
MIC (Human alphaherpesvirus 1 [1]): > 16 µg/mL
MIC (Coxsackievirus B4 [2]): > 16 µg/mL
MIC [3]: > 16 µg/mL
MIC (Coxsackievirus B4 [4]): > 16 µg/mL
MIC (Human alphaherpesvirus 2 [5]): > 16 µg/mL
MIC [6]: > 16 µg/mL
MIC (Sindbis virus): > 16 µg/mL
MIC (Punta Toro virus): > 16 µg/mL
MIC [7]: > 16 µg/mL
MIC (Human alphaherpesvirus 2 [8]): > 16 µg/mL
CC50 [9]: 10.3 µg/mL (≈ 23.5 µM)
MCC [10]: 80 µg/mL
MCC [11]: ≥ 16 µg/mL
MIC (Human alphaherpesvirus 1 [12]): > 16 µg/mL
Activity (Vero): >= 16 ug ml-1
MIC (Human respirovirus 3): > 16 µg/mL
MIC (Human alphaherpesvirus 1 [13]): > 16 µg/mL
MIC [14]: > 16 µg/mL
MIC [15]: > 16 µg/mL
Activity [16]: 31%
IC50 [16]: > 10.3 µg/mL
MIC (Human alphaherpesvirus 1 [17]): > 16 µg/mL
Activity [18]: 4.5%
IC50 [18]: > 10.3 µg/mL
MCC [19]: ≥ 16 µg/mL

CCNC(=S)Nc1ccc(-c2n[nH]c(=S)n2C)cc1
MIC (Human alphaherpesvirus 1 [1]): 240 µg/mL (≈ 818 µM)
MIC (Coxsackievirus B4 [2]): > 80 µg/mL
MIC [3]: > 80 µg/mL
MIC (Coxsackievirus B4 [4]): > 80 µg/mL
MIC (Human alphaherpesvirus 2 [5]): 240 µg/mL (≈ 818 µM)
MIC [6]: > 80 µg/mL
MIC (Sindbis virus): > 80 µg/mL
MIC (Punta Toro virus): > 80 µg/mL
MIC [7]: > 400 µg/mL
MIC (Human alphaherpesvirus 2 [8]): 240 µg/mL (≈ 818 µM)
CC50 [9]: 82.4 µg/mL (≈ 281 µM)
MCC [10]: 400 µg/mL
MCC [11]: ≥ 400 µg/mL
MIC (Human alphaherpesvirus 1 [12]): 240 µg/mL (≈ 818 µM)
Activity (Vero): 400 µg/mL
MIC (Human respirovirus 3): > 80 µg/mL
MIC (Human alphaherpesvirus 1 [13]): 240 µg/mL (≈ 818 µM)
MIC [14]: > 80 µg/mL
MIC [15]: > 400 µg/mL
Activity [16]: 0%
IC50 [16]: > 82.4 µg/mL
MIC (Human alphaherpesvirus 1 [17]): 240 µg/mL (≈ 818 µM)
Activity [18]: 3%
IC50 [18]: > 82.4 µg/mL
MCC [19]: ≥ 400 µg/mL

C=CCNC(=S)Nc1ccc(-c2nnc(SCc3ccc(Cl)cc3Cl)n2C)cc1
MIC (Human alphaherpesvirus 1 [1]): > 16 µg/mL
MIC (Coxsackievirus B4 [2]): > 16 µg/mL
MIC [3]: > 80 µg/mL
MIC (Coxsackievirus B4 [4]): > 80 µg/mL
MIC (Human alphaherpesvirus 2 [5]): > 16 µg/mL
MIC [6]: > 16 µg/mL
MIC (Sindbis virus): > 16 µg/mL
MIC (Punta Toro virus): > 16 µg/mL
MIC [7]: > 16 µg/mL
MIC (Human alphaherpesvirus 2 [8]): > 16 µg/mL
CC50 [9]: 116 µg/mL (≈ 250 µM)
MCC [10]: 400 µg/mL
MCC [11]: 80 µg/mL
MIC (Human alphaherpesvirus 1 [12]): > 16 µg/mL
Activity (Vero): 80 µg/mL
MIC (Human respirovirus 3): > 16 µg/mL
MIC (Human alphaherpesvirus 1 [13]): > 16 µg/mL
MIC [14]: > 80 µg/mL
MIC [15]: > 16 µg/mL
Activity [16]: 5%
IC50 [16]: > 116 µg/mL
MIC (Human alphaherpesvirus 1 [17]): > 16 µg/mL
Activity [18]: 0.5%
IC50 [18]: > 116 µg/mL
MCC [19]: 80 µg/mL

C=CCNC(=S)Nc1ccc(-c2n[nH]c(=S)n2CC=C)cc1
MIC (Human alphaherpesvirus 1 [1]): > 80 µg/mL
MIC (Coxsackievirus B4 [2]): > 80 µg/mL
MIC [3]: > 80 µg/mL
MIC (Coxsackievirus B4 [4]): > 80 µg/mL
MIC (Human alphaherpesvirus 2 [5]): > 80 µg/mL
MIC [6]: > 80 µg/mL
MIC (Sindbis virus): > 80 µg/mL
MIC (Punta Toro virus): > 80 µg/mL
MIC [7]: > 80 µg/mL
MIC (Human alphaherpesvirus 2 [8]): > 80 µg/mL
CC50 [9]: 65.4 µg/mL (≈ 197 µM)
MCC [10]: 400 µg/mL
MCC [11]: ≥ 80 µg/mL
MIC (Human alphaherpesvirus 1 [12]): 240 µg/mL (≈ 724 µM)
Activity (Vero): >= 80 ug ml-1
MIC (Human respirovirus 3): > 80 µg/mL
MIC (Human alphaherpesvirus 1 [13]): 240 µg/mL (≈ 724 µM)
MIC [14]: > 80 µg/mL
MIC [15]: > 80 µg/mL
Activity [16]: 0%
IC50 [16]: > 65.4 µg/mL
MIC (Human alphaherpesvirus 1 [17]): > 80 µg/mL
Activity [18]: 6.5%
IC50 [18]: > 65.4 µg/mL
MCC [19]: ≥ 80 µg/mL
